Source: ChEMBL document CHEMBL1255501, “Heteroresistance of Cryptococcus gattii to fluconazole” (2010)

Columns and labels:
[1] = test system: Cryptococcus gattii species complex; experiment: Antimicrobial activity against Cryptococcus gattii serotype B isolate VPB572-058 assessed as heteroresistant isolates at 32 ug/ml; assay type: functional, Cryptococcus bacillisporus
In short: (§1)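 Population analysis: saline cell suspensions (1 × 103 to 4 × 10^3 CFU/ml) plated on plain YPD agar or YPD agar with various fluconazole concentrations; growth recorded after 72 h at 30°C; percentage of resistant subpopulation at each drug level calculated relative to drug-free plate growth.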

[2] = test system: Cryptococcus gattii species complex; experiment: Antimicrobial activity against Cryptococcus gattii serotype C isolate H0058-1-818 assessed as heteroresistant isolates at 2 ug/ml; assay type: functional, Cryptococcus bacillisporus; in short: as §1
[3] = test system: Cryptococcus gattii species complex; experiment: Antimicrobial activity against Cryptococcus gattii serotype C isolate NIH403 assessed as concentration required for heteroresistance; assay type: functional, Cryptococcus bacillisporus
In short: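 […] on YPD agar at 4 to 128 μg/ml. The lowest drug concentration at which minor resistant subpopulations emerged within the patch was scored as the strain's level of heteroresistance.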

[4] = test system: Cryptococcus bacillisporus; experiment: Antimicrobial activity against Cryptococcus gattii serotype C isolate NIH191 assessed as heteroresistant isolates at 8 ug/ml; assay type: functional
In short: (§2)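 Cell suspensions of 1 × 10^3 to 4 × 10^3 CFU/ml were made in sterile saline and plated on plain YPD agar or YPD agar with various fluconazole concentrations. Plates were incubated at 30°C for 72 h, and the percentage of resistant subpopulation emerging was recorded.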

[5] = test system: Cryptococcus gattii species complex; experiment: Antimicrobial activity against Cryptococcus gattii serotype C isolate H0058-1-78 assessed as heteroresistant isolates at 32 ug/ml; assay type: functional, Cryptococcus bacillisporus; in short: as §1
[6] = test system: Cryptococcus gattii species complex; experiment: Antimicrobial activity against Cryptococcus gattii serotype B isolate NIH286 assessed as heteroresistant isolates at 32 ug/ml; assay type: functional, Cryptococcus bacillisporus
In short: (§3)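 Population analysis: cells suspended in sterile saline at 1 × 10³ to 4 × 10³ CFU/ml and plated on plain YPD agar or YPD agar with various fluconazole concentrations. Plates incubated at 30°C for 72 h. The resistant subpopulation at each concentration is recorded as a percentage of the population.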

[7] = test system: Cryptococcus gattii species complex; experiment: Antimicrobial activity against Cryptococcus gattii serotype B isolate NIH754 assessed as heteroresistant isolates at 2 ug/ml; assay type: functional, Cryptococcus bacillisporus; in short: as §3
[8] = test system: Cryptococcus gattii species complex; experiment: Antimicrobial activity against Cryptococcus gattii serotype B isolate VPB571-058 assessed as concentration required for heteroresistance; assay type: functional, Cryptococcus bacillisporus
[9] = test system: Cryptococcus bacillisporus; experiment: Antimicrobial activity against Cryptococcus gattii serotype C isolate NIH191 assessed as heteroresistant isolates at 4 ug/ml; assay type: functional; in short: as §1
[10] = test system: Cryptococcus gattii species complex; experiment: Antimicrobial activity against Cryptococcus gattii serotype B isolate B4506 assessed as heteroresistant isolates at 2 ug/ml; assay type: functional, Cryptococcus bacillisporus; in short: as §3
[11] = test system: Cryptococcus gattii species complex; experiment: Antimicrobial activity against Cryptococcus gattii serotype C isolate NIH298 assessed as heteroresistant isolates at 8 ug/ml; assay type: functional, Cryptococcus bacillisporus; in short: as §2
[12] = test system: Cryptococcus gattii species complex; experiment: Antimicrobial activity against Cryptococcus gattii serotype C isolate NIH298 assessed as heteroresistant isolates at 4 ug/ml; assay type: functional, Cryptococcus bacillisporus; in short: as §2
[13] = test system: Cryptococcus gattii species complex; experiment: Antimicrobial activity against Cryptococcus gattii serotype B isolate NIH190 assessed as heteroresistant isolates at 2 ug/ml; assay type: functional, Cryptococcus bacillisporus; in short: as §3
[14] = test system: Cryptococcus deuterogattii; experiment: Antimicrobial activity against Cryptococcus gattii serotype B isolate NIH444 assessed as heteroresistant isolates at 32 ug/ml; assay type: functional, Cryptococcus bacillisporus; in short: as §3
[15] = test system: Cryptococcus gattii species complex; experiment: Antimicrobial activity against Cryptococcus gattii serotype B isolate NIH184 assessed as heteroresistant isolates at 8 ug/ml; assay type: functional, Cryptococcus bacillisporus; in short: as §3
[16] = test system: Cryptococcus gattii species complex; experiment: Antimicrobial activity against Cryptococcus gattii serotype B isolate NIH286 assessed as heteroresistant isolates at 8 ug/ml; assay type: functional, Cryptococcus bacillisporus; in short: as §3
[17] = test system: Cryptococcus gattii species complex; experiment: Antimicrobial activity against Cryptococcus gattii serotype B isolate NIH189 assessed as heteroresistant isolates at 8 ug/ml; assay type: functional, Cryptococcus bacillisporus; in short: as §3
[18] = test system: Cryptococcus gattii species complex; experiment: Antimicrobial activity against Cryptococcus gattii serotype B isolate NIH184 assessed as concentration required for heteroresistance; assay type: functional, Cryptococcus bacillisporus
In short: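 Fluconazole spot test: 10-fold serial dilutions of each single-colony-purified strain spotted on YPD agar alone and YPD agar with fluconazole at 4 to 128 μg/ml. The level of heteroresistance to fluconazole (LHF) is the lowest drug concentration at which minor resistant subpopulations emerge within the spot.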

[19] = test system: Cryptococcus gattii species complex; experiment: Antimicrobial activity against Cryptococcus gattii serotype B isolate NIH412 assessed as heteroresistant isolates at 2 ug/ml; assay type: functional, Cryptococcus bacillisporus; in short: as §3
[20] = test system: Cryptococcus gattii species complex; experiment: Antimicrobial activity against Cryptococcus gattii serotype B isolate NIH286 assessed as heteroresistant isolates at 4 ug/ml; assay type: functional, Cryptococcus bacillisporus; in short: as §3
[21] = test system: Cryptococcus gattii species complex; experiment: Antimicrobial activity against Cryptococcus gattii serotype C isolate H0058-1-1686 assessed as heteroresistant isolates at 16 ug/ml; assay type: functional, Cryptococcus bacillisporus; in short: as §1
[22] = test system: Cryptococcus gattii species complex; experiment: Antimicrobial activity against Cryptococcus gattii serotype B isolate RB3 assessed as heteroresistant isolates at 4 ug/ml; assay type: functional, Cryptococcus bacillisporus; in short: as §1
[23] = test system: Cryptococcus gattii species complex; experiment: Antimicrobial activity against Cryptococcus gattii serotype C isolate H0058-1-1941 assessed as heteroresistant isolates at 16 ug/ml; assay type: functional, Cryptococcus bacillisporus; in short: as §1
[24] = test system: Cryptococcus gattii species complex; experiment: Antimicrobial activity against Cryptococcus gattii serotype B isolate B5788 assessed as heteroresistant isolates at 8 ug/ml; assay type: functional, Cryptococcus bacillisporus; in short: as §3
[25] = test system: Cryptococcus gattii species complex; experiment: Antimicrobial activity against Cryptococcus gattii serotype B isolate NIH190 assessed as heteroresistant isolates at 4 ug/ml; assay type: functional, Cryptococcus bacillisporus; in short: as §3
[26] = test system: Cryptococcus deuterogattii; experiment: Antimicrobial activity against Cryptococcus gattii serotype B isolate NIH444 assessed as heteroresistant isolates at 2 ug/ml; assay type: functional, Cryptococcus bacillisporus; in short: as §3

OC(Cn1cncn1)(Cn1cncn1)c1ccc(F)cc1F [FLUCONAZOLE]
Activity [1]: 1.6% | Activity [2]: 100% | Activity [3]: 16 µg/mL | Activity [4]: 100% | Activity [5]: 2.3% | Activity [6]: 0.06% | Activity [7]: 100% | Activity [8]: 32 µg/mL | Activity [9]: 100% | Activity [10]: 100% | Activity [11]: 100% | Activity [12]: 100% | Activity [13]: 100% | Activity [14]: 0.5% | Activity [15]: 100% | Activity [16]: 100% | Activity [17]: 100% | Activity [18]: 16 µg/mL | Activity [19]: 100% | Activity [20]: 100% | Activity [21]: 100% | Activity [22]: 100% | Activity [23]: 100% | Activity [24]: 5.7% | Activity [25]: 100% | Activity [26]: 100%
